Test results published in ChEMBL document CHEMBL1156707, “Insulin-releasing activity of a series of phenylalanine derivatives” (Eur J Med Chem, 2008).

Columns and labels:
[1] = Increase in insulin releasing activity in Syrian golden hamster HIT-T15 cells at 100 uM after 1 hr relative to control; format: functional, Mesocricetus auratus
Method in brief: (§1)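 Pre-incubated 1 h, then 1 h with compound at a range of concentrations in DMSO, 37 °C; solvent-matched control. Insulin in medium measured by radioimmunoassay. Mean ± sd, n = 3; EC50 is concentration giving 50% increase in insulin release.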

[2] = Increase in insulin releasing activity in Syrian golden hamster HIT-T15 cells at 10 uM after 1 hr relative to control; format: functional, Mesocricetus auratus; method in brief: as §1
[3] = Increase in insulin releasing activity in Syrian golden hamster HIT-T15 cells at 1 uM after 1 hr relative to control; format: functional, Mesocricetus auratus; method in brief: as §1
[4] = tested on: Rattus norvegicus; assay: Decrease in plasma glucose level in Sprague-Dawley rat at 3 mg/kg, po after 30 mins relative to control; format: functional; set-up: scale not given: the % may be the effect or the level left
Method in brief: (§2)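 Normal SD rats (180–220 g), fasted overnight, 8–10 per group. Single oral dose 3 mg/kg in 0.5% CMC-Na vehicle, then oral glucose 2.5 g/kg immediately after. Caudal-vein blood drawn before dosing and at 15, 30, 60, 120, 180 min. Serum glucose measured by glucose oxidase method. Reported as % decrease versus vehicle control group.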

[5] = tested on: Rattus norvegicus; assay: Decrease in plasma glucose level in Sprague-Dawley rat at 3 mg/kg, po after 120 mins relative to control; format: functional; set-up: scale not given: the % may be the effect or the level left; method in brief: as §2
[6] = Increase in insulin releasing activity in Syrian golden hamster HIT-T15 cells after 1 hr; format: functional, cell-based, Mesocricetus auratus; method in brief: as §1
[7] = tested on: Rattus norvegicus; assay: Decrease in plasma glucose level in Sprague-Dawley rat at 3 mg/kg, po after 180 mins relative to control; format: functional; set-up: scale not given: the % may be the effect or the level left; method in brief: as §2
[8] = tested on: Rattus norvegicus; assay: Decrease in plasma glucose level in Sprague-Dawley rat at 3 mg/kg, po after 15 mins relative to control; format: functional; set-up: scale not given: the % may be the effect or the level left; method in brief: as §2
[9] = tested on: Rattus norvegicus; assay: Decrease in plasma glucose level in Sprague-Dawley rat at 3 mg/kg, po after 60 mins relative to control; format: functional; set-up: scale not given: the % may be the effect or the level left; method in brief: as §2
[10] = tested on: 3T3-L1; assay: Effect on insulin sensitizing activity in mouse 3T3-L1 cells assessed as increase in triglyceride accumulation at 10 uM after 7 days; format: functional
Method in brief: (§3)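 3T3-L1 preadipocytes in DMEM/10% FBS, grown to 2 days postconfluence. Differentiation induced with insulin, 0.5 mM IBMX and dexamethasone. Compound (1 or 10 mmol/L, DMSO diluted 1000-fold) present during first 4 days of differentiation; 0.1% DMSO negative control. Day 7: oil red O staining, dye extracted with isopropanol, OD 510 nm. Three or four independent experiments.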

[11] = tested on: 3T3-L1; assay: Effect on insulin sensitizing activity in mouse 3T3-L1 cells assessed as increase in triglyceride accumulation at 1 uM after 7 days; format: functional; method in brief: as §3

## CC(C)[C@H]1CC[C@H](C(=O)N[C@@H](Cc2ccc(OCCn3ccc4ccccc43)cc2)C(=O)O)CC1
[1]
  Activity: 146.6%
[2]
  Activity: 74.9%
[3]
  Activity: 35.7%

## Cc1oc(-c2ccccc2)nc1CCOc1ccc(C[C@@H](NC(=O)[C@H]2CC[C@H](C(C)C)CC2)C(=O)O)cc1
[4]
  Activity: 36.4%
[5]
  Activity: 17.3%
[6]
  EC50: 120 nM
[1]
  Activity: 487.4%
[2]
  Activity: 200.9%
[3]
  Activity: 105.2%
[7]
  Activity: 11.4%
[8]
  Activity: 21.2%
[9]
  Activity: 33.7%

## CC(C)[C@H]1CC[C@H](C(=O)N[C@@H](Cc2ccc(OCc3ccc(C(F)(F)F)cc3)cc2)C(=O)O)CC1
[1]
  Activity: 156.9%
[2]
  Activity: 76.7%
[3]
  Activity: 47.9%

## CC(C)[C@H]1CC[C@H](C(=O)N[C@@H](Cc2ccc(O)cc2)C(=O)O)CC1
[1]
  Activity: 64.8%
[2]
  Activity: 35.4%
[3]
  Activity: 17.5%

## Cc1oc(-c2ccccc2)nc1CCOc1ccc(C[C@H](NC(=O)[C@H]2CC[C@H](C(C)C)CC2)C(=O)O)cc1
[4]
  Activity: 8.51%
[5]
  Activity: 11.3%
[10]
  Activity: 46.01%
[6]
  EC50: 540 nM
[1]
  Activity: 329.2%
[2]
  Activity: 131.2%
[3]
  Activity: 68.5%
[7]
  Activity: 2.07%
[11]
  Activity: 38.14%
[8]
  Activity: 4.73%
[9]
  Activity: 4.47%

## CC(C)[C@H]1CC[C@H](C(=O)N[C@@H](Cc2ccc(OCCN(C)c3nc4ccccc4o3)cc2)C(=O)O)CC1
[1]
  Activity: 126.9%
[2]
  Activity: 72.8%
[3]
  Activity: 35.5%

## CC(C)[C@H]1CC[C@H](C(=O)N[C@@H](Cc2ccc(OCc3ccccc3)cc2)C(=O)O)CC1
[6]
  EC50: 1050 nM
[1]
  Activity: 225.9%
[2]
  Activity: 147.5%
[3]
  Activity: 53.1%

## CCCCOc1ccc(C[C@H](NC(=O)[C@H]2CC[C@H](C(C)C)CC2)C(=O)O)cc1
[6]
  EC50: 550 nM
[1]
  Activity: 326.2%
[2]
  Activity: 136.7%
[3]
  Activity: 73.4%

## CC(C)[C@H]1CC[C@H](C(=O)N[C@H](Cc2ccc(OCCN(C)c3nc4ccccc4o3)cc2)C(=O)O)CC1
[1]
  Activity: 145.1%
[2]
  Activity: 81.7%
[3]
  Activity: 24.8%

## CC(C)[C@H]1CC[C@H](C(=O)N[C@H](Cc2ccc(OCc3ccc(C(F)(F)F)cc3)cc2)C(=O)O)CC1
[1]
  Activity: 152.1%
[2]
  Activity: 85.6%
[3]
  Activity: 29.8%

## CCCCOc1ccc(C[C@@H](NC(=O)[C@H]2CC[C@H](C(C)C)CC2)C(=O)O)cc1
[6]
  EC50: 650 nM
[1]
  Activity: 261.6%
[2]
  Activity: 107.1%
[3]
  Activity: 58.9%

## CCOc1ccc(C[C@@H](NC(=O)[C@H]2CC[C@H](C(C)C)CC2)C(=O)O)cc1
[6]
  EC50: 260 nM
[1]
  Activity: 183.8%
[2]
  Activity: 107.3%
[3]
  Activity: 76.2%

## CC(C)[C@H]1CC[C@H](C(=O)N[C@@H](Cc2ccc(OCCN(C)c3ccccn3)cc2)C(=O)O)CC1
[1]
  Activity: 83.7%
[2]
  Activity: 41.5%
[3]
  Activity: 26%

## CC(C)[C@H]1CC[C@H](C(=O)N[C@H](Cc2ccc(OCCN(C)c3ccccn3)cc2)C(=O)O)CC1
[1]
  Activity: 59.4%
[2]
  Activity: 36.2%
[3]
  Activity: 24.4%

## CC(C)[C@H]1CC[C@H](C(=O)N[C@H](Cc2ccc(O)cc2)C(=O)O)CC1
[1]
  Activity: 122.2%
[2]
  Activity: 69.6%
[3]
  Activity: 34.2%

## CC(C)[C@H]1CC[C@H](C(=O)N[C@H](Cc2ccc(OCCn3ccc4ccccc43)cc2)C(=O)O)CC1
[1]
  Activity: 112%
[2]
  Activity: 58.8%
[3]
  Activity: 37.8%

## CCOc1ccc(C[C@H](NC(=O)[C@H]2CC[C@H](C(C)C)CC2)C(=O)O)cc1
[6]
  EC50: 960 nM
[1]
  Activity: 151.3%
[2]
  Activity: 99.9%
[3]
  Activity: 55.8%

## CC(C)[C@H]1CC[C@H](C(=O)N[C@H](Cc2ccc(OCc3ccccc3)cc2)C(=O)O)CC1
[6]
  EC50: 2820 nM
[1]
  Activity: 171.1%
[2]
  Activity: 94.4%
[3]
  Activity: 38.9%

## CC(C)[C@H]1CC[C@H](C(=O)N[C@@H](Cc2ccccc2)C(=O)O)CC1 [(S)-NATEGLINIDE]
[1]
  Activity: 61.1%
[2]
  Activity: 35.3%
[3]
  Activity: 26.4%

## O=C(O)[C@H](CC(=O)N1C[C@H]2CCCC[C@H]2C1)Cc1ccccc1 [MITIGLINIDE]
[4]
  Activity: 36.2%
[5]
  Activity: 87.3%
[6]
  EC50: 708 nM
[1]
  Activity: 120%
[2]
  Activity: 66%
[3]
  Activity: 52.5%
[7]
  Activity: 70.3%
[8]
  Activity: 16.5%
[9]
  Activity: 61.7%

## CC(C)[C@H]1CC[C@H](C(=O)N[C@H](Cc2ccccc2)C(=O)O)CC1 [NATEGLINIDE]
[6]
  EC50: 7590 nM
[1]
  Activity: 124.3%
[2]
  Activity: 66.8%
[3]
  Activity: 36.3%

## CN(CCOc1ccc(CC2SC(=O)NC2=O)cc1)c1ccccn1 (configuration not stated) [ROSIGLITAZONE]
[10]
  Activity: 35.87%
[11]
  Activity: 38.8%
